As a reminder, the MIC is the least concentration at which growth counts as inhibited. Read a high MIC as a need for much substance.

Converted amounts (≈) assume the structure as drawn. The source made the active and inactive calls. The rule behind the calls is not given here.

For four molecules, Activity and MIC results are on record in ChEMBL document CHEMBL1157313, “Metabolites from the marine-derived fungus Chromocleista sp. isolated from a deep-water sediment sample collected in the Gulf of Mexico” (2006).

In assay [1] the test system is P388. Briefly: Cytotoxicity against mouse P388 cells at 5 ug/mL after 45 hrs by MTT assay. The format is functional, cell-based. A digest of the protocol: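 Murine leukemia cells incubated 45 h with compound at 5 µg/mL in 96-well plates; cytotoxicity read spectrophotometrically using MTT.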
For orientation: Tetrazolium dyes change colour on reduction, which living cells bring about.

The test system of assay [2] is NCI/ADR-RES. The experiment in a line: Cytotoxicity against human NCI-ADR-RES cells at 5 ug/mL after 72 hrs by MTT assay. It counts as functional, cell-based. Summed up: (§1)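 Cells exposed to compound at 5 µg/mL for 72 h in 96-well format; viability read spectrophotometrically with MTT.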
Assay [3] deals with A549. Briefly: Cytotoxicity against human A549 cells at 5 ug/mL after 72 hrs by MTT assay. It counts as functional, cell-based. Summed up:
as §1

Assay [4] deals with Candida albicans. Briefly: Antifungal activity against Candida albicans ATCC 44506 up to 50 ug/mL after 18 hrs by broth microdilution method. The format is functional, organism-based. Summed up: (§2)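 MIC by standard broth microdilution with Sabouraud dextrose broth as growth medium; plates incubated 18 h at 37 °C.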
The subject of assay [5] is Staphylococcus aureus. Briefly: Antibacterial activity against Staphylococcus aureus ATCC 29213 at 50 ug/mL after 18 hrs by broth microdilution technique. The format is functional, organism-based. A digest of the protocol: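 MIC by standard broth microdilution in cation-supplemented Mueller-Hinton broth; plates incubated 18 h at 37 °C; tested at 50 µg/mL.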
On the technique in general: In broth dilution the organism is exposed to a series of concentrations in liquid medium.

The test system of assay [6] is PANC-1. Briefly: Cytotoxicity against human PANC1 cells at 5 ug/mL after 72 hrs by MTT assay. The format is functional, cell-based. Summed up: as §1
For assay [7], the system named is Candida albicans. The experiment in a line: Antifungal activity against Candida albicans ATCC 44506 after 18 hrs by broth microdilution method. It counts as functional. The settings on record: ATCC 44506, 18 h. Summed up: as §2

Regarding `O=C1[C@H](Cc2ccccc2)NC(=O)[C@@]2(O)CCCN12`, the outcome in assay [1], in assay [2], in assay [3], in assay [4], in assay [5] and in assay [6] was inactive.
As for `O=C1[C@H](Cc2ccccc2)NC(=O)[C@]2(O)CCCN12`, the result in assay [1], in assay [2], in assay [3], in assay [4], in assay [5] and in assay [6] was inactive.
For `O=C1C(O)=C(c2ccc(O)cc2)[C@@H]2CCCN12`, the outcome in assay [1], in assay [2], in assay [3], in assay [5] and in assay [6] was inactive. Further, in assay [7], the MIC was found to be 25 µg/mL (≈ 108 µM).
Consider `O=C1N[C@@H](Cc2ccccc2)C(=O)N2CCC=C12`, for which the result in assay [1], in assay [2], in assay [3], in assay [4], in assay [5] and in assay [6] was inactive.
